According to ChEMBL document CHEMBL1153433, “Design and synthesis of 2-amino-4-methylpyridine analogues as inhibitors for inducible nitric oxide synthase and in vivo evaluation of [18F]6-(2-fluoropropyl)-4-methyl-pyridin-2-amine as a potential PET tracer for inducible nitric oxide synthase” (J Med Chem, 2009):

Tests used:
Brain [1] = experiment: Biodistribution in LPS treated C57BL/6N mouse brain at 50 uCi/110 uL, iv administered 6 hrs […] LPS challenge measured after 30 mins post drug dose; assay type: ADME, organism-based; conditions: in vivo, 0.5 h
Summary of the method: (§1)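 Male C57BL/6N mice aged 6-8 weeks received E. coli O127:B8 LPS in PBS, 10 mg/kg i.v., 6 h before tracer. Tracer ~50 μCi in 10% ethanol/saline, i.v. tail vein. Sacrifice was at 5 min, 30 min, 1 h or 2 h post-injection. Organs were weighed and gamma-counted with injectate standards. Data are %ID/g, mean ± SD, n = 4.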

Kidney [2] = experiment: Biodistribution in C57BL/6N mouse kidney at 50 uCi/110 uL, iv after 2 hrs; assay type: ADME, organism-based; conditions: in vivo
Summary of the method: (§2)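 Untreated (control) male C57BL/6N mice aged 6-8 weeks. HPLC-purified tracer, ~50 μCi in 10% ethanol/saline, given i.v. via the tail vein. Mice were sacrificed at 5 min, 30 min, 1 h and 2 h post-injection. Tissues were removed, weighed and gamma-counted against diluted injectate standards. Data are %ID/g, mean ± SD, n = 4.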

Muscle tissue [3] = experiment: Biodistribution in LPS treated C57BL/6N mouse muscle at 50 uCi/110 uL, iv administered 6 hrs […] LPS challenge measured after 2 hrs post drug dose; assay type: ADME, organism-based; conditions: in vivo
Summary of the method: (§3)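 Male C57BL/6N mice, 6-8 weeks; LPS (E. coli O127:B8) in PBS, 10 mg/kg i.v., given 6 h before tracer. HPLC-purified [18F]tracer ~50 μCi in 10% ethanol/saline i.v. via tail vein. Killed at 5 min, 30 min, 1 h or 2 h; tissues weighed and gamma-counted against diluted injectate standards. Reported as %ID/g, mean ± SD, n = 4.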

[4] = Metabolic stability in Sprague-Dawley rat whole blood at 400 uCi after 1 hr; assay type: ADME, tissue-based; conditions: read-out: Stability
Summary of the method: (§4)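 Heparinized whole blood (5 mL) from a mature male Sprague-Dawley rat incubated with ~400 μCi [18F]tracer at 37 °C for 5 min to 2 h. Aliquots lysed with 3 volumes of ethanol and centrifuged; supernatant and pellet gamma-counted. Supernatant species analysed by silica TLC (ethyl acetate), identified by co-elution with non-radioactive standard.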

Lung [5] = experiment: Biodistribution in C57BL/6N mouse lung at 50 uCi/110 uL, iv after 30 mins; assay type: ADME, organism-based; conditions: in vivo, 0.5 h; summary of the method: as §2
Kidney [6] = experiment: Biodistribution in LPS treated C57BL/6N mouse kidney at 50 uCi/110 uL, iv administered 6 hrs […] LPS challenge measured after 30 mins post drug dose; assay type: ADME, organism-based; conditions: in vivo, 0.5 h; summary of the method: as §3
Muscle tissue [7] = experiment: Biodistribution in C57BL/6N mouse muscle at 50 uCi/110 uL, iv after 30 mins; assay type: ADME, organism-based; conditions: in vivo, 0.5 h; summary of the method: as §2
Lung [8] = experiment: Biodistribution in LPS treated C57BL/6N mouse lung at 50 uCi/110 uL, iv administered 6 hrs […] LPS challenge measured after 5 mins post drug dose; assay type: ADME, organism-based; conditions: in vivo; summary of the method: as §3
Heart [9] = experiment: Biodistribution in LPS treated C57BL/6N mouse heart at 50 uCi/110 uL, iv administered 6 hrs […] LPS challenge measured after 1 hr post drug dose; assay type: ADME, organism-based; conditions: in vivo; summary of the method: as §1
Muscle tissue [10] = experiment: Biodistribution in C57BL/6N mouse muscle at 50 uCi/110 uL, iv after 5 mins; assay type: ADME, organism-based; conditions: in vivo; summary of the method: as §2
Lung [11] = experiment: Biodistribution in LPS treated C57BL/6N mouse lung at 50 uCi/110 uL, iv administered 6 hrs […] LPS challenge measured after 1 hr post drug dose; assay type: ADME, organism-based; conditions: in vivo; summary of the method: as §3
[12] = Metabolic stability in Sprague-Dawley rat whole blood at 400 uCi after 2 hrs; assay type: ADME, tissue-based; conditions: read-out: Stability; summary of the method: as §4
Kidney [13] = experiment: Biodistribution in C57BL/6N mouse kidney at 50 uCi/110 uL, iv after 5 mins; assay type: ADME, organism-based; conditions: in vivo; summary of the method: as §2
Blood [14] = experiment: Biodistribution in C57BL/6N mouse blood at 50 uCi/110 uL, iv after 5 mins; assay type: ADME, organism-based; conditions: in vivo; summary of the method: as §2
Blood [15] = experiment: Biodistribution in LPS treated C57BL/6N mouse blood at 50 uCi/110 uL, iv administered 6 hrs […] LPS challenge measured after 5 mins post drug dose; assay type: ADME, organism-based; conditions: in vivo; summary of the method: as §1
Bone [16] = experiment: Biodistribution in LPS treated C57BL/6N mouse bone at 50 uCi/110 uL, iv administered 6 hrs […] LPS challenge measured after 30 mins post drug dose; assay type: ADME, organism-based, Bone element; conditions: in vivo, 0.5 h; summary of the method: as §1
Liver [17] = experiment: Biodistribution in C57BL/6N mouse liver at 50 uCi/110 uL, iv after 30 mins; assay type: ADME, organism-based; conditions: in vivo, 0.5 h; summary of the method: as §2
Muscle tissue [18] = experiment: Biodistribution in LPS treated C57BL/6N mouse muscle at 50 uCi/110 uL, iv administered 6 hrs […] LPS challenge measured after 5 mins post drug dose; assay type: ADME, organism-based; conditions: in vivo; summary of the method: as §3
Blood [19] = experiment: Biodistribution in C57BL/6N mouse blood at 50 uCi/110 uL, iv after 1 hr; assay type: ADME, organism-based; conditions: in vivo; summary of the method: as §2
[20] = Metabolic stability in Sprague-Dawley rat plasma assessed as parent compound remaining at 400 uCi, iv after 5 mins by HPLC; assay type: ADME, organism-based; conditions: read-out: Stability
Summary of the method: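 Anesthetized male Sprague-Dawley rat given 400 μCi [18F]tracer in 10% ethanol/saline i.v. via tail vein. Blood drawn by cardiac puncture at 5 and 30 min. Plasma separated by centrifugation, treated with 3 equivalents of acetonitrile and centrifuged; supernatant filtered and analysed by HPLC. Samples kept on ice.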

Liver [21] = experiment: Biodistribution in C57BL/6N mouse liver at 50 uCi/110 uL, iv after 2 hrs; assay type: ADME, organism-based; conditions: in vivo; summary of the method: as §2
Blood [22] = experiment: Biodistribution in LPS treated C57BL/6N mouse blood at 50 uCi/110 uL, iv administered 6 hrs […] LPS challenge measured after 30 mins post drug dose; assay type: ADME, organism-based; conditions: in vivo, 0.5 h; summary of the method: as §1
Liver [23] = experiment: Biodistribution in LPS treated C57BL/6N mouse liver at 50 uCi/110 uL, iv administered 6 hrs […] LPS challenge measured after 2 hrs post drug dose; assay type: ADME, organism-based; conditions: in vivo; summary of the method: as §3
Bone [24] = experiment: Biodistribution in C57BL/6N mouse bone at 50 uCi/110 uL, iv after 2 hrs; assay type: ADME, organism-based, Bone element; conditions: in vivo; summary of the method: as §2
Lung [25] = experiment: Biodistribution in LPS treated C57BL/6N mouse lung at 50 uCi/110 uL, iv administered 6 hrs […] LPS challenge measured after 2 hrs post drug dose; assay type: ADME, organism-based; conditions: in vivo; summary of the method: as §3
Heart [26] = experiment: Biodistribution in LPS treated C57BL/6N mouse heart at 50 uCi/110 uL, iv administered 6 hrs […] LPS challenge measured after 5 mins post drug dose; assay type: ADME, organism-based; conditions: in vivo; summary of the method: as §1
Heart [27] = experiment: Biodistribution in C57BL/6N mouse heart at 50 uCi/110 uL, iv after 30 mins; assay type: ADME, organism-based; conditions: in vivo, 0.5 h; summary of the method: as §2
Brain [28] = experiment: Biodistribution in C57BL/6N mouse brain at 50 uCi/110 uL, iv after 2 hrs; assay type: ADME, organism-based; conditions: in vivo; summary of the method: as §2
Liver [29] = experiment: Biodistribution in C57BL/6N mouse liver at 50 uCi/110 uL, iv after 1 hr; assay type: ADME, organism-based; conditions: in vivo; summary of the method: as §2
Heart [30] = experiment: Biodistribution in C57BL/6N mouse heart at 50 uCi/110 uL, iv after 5 mins; assay type: ADME, organism-based; conditions: in vivo; summary of the method: as §2
Muscle tissue [31] = experiment: Biodistribution in C57BL/6N mouse muscle at 50 uCi/110 uL, iv after 1 hr; assay type: ADME, organism-based; conditions: in vivo; summary of the method: as §2
Bone [32] = experiment: Biodistribution in LPS treated C57BL/6N mouse bone at 50 uCi/110 uL, iv administered 6 hrs […] LPS challenge measured after 5 mins post drug dose; assay type: ADME, organism-based, Bone element; conditions: in vivo; summary of the method: as §1
Kidney [33] = experiment: Biodistribution in LPS treated C57BL/6N mouse kidney at 50 uCi/110 uL, iv administered 6 hrs […] LPS challenge measured after 1 hr post drug dose; assay type: ADME, organism-based; conditions: in vivo; summary of the method: as §1
Brain [34] = experiment: Biodistribution in C57BL/6N mouse brain at 50 uCi/110 uL, iv after 5 mins; assay type: ADME, organism-based; conditions: in vivo; summary of the method: as §2

Cc1cc(N)nc(CC(C)[18F])c1 (centres undefined)
Drug uptake (Brain [1]): 0.52 % ID/g
Drug uptake (Kidney [2]): 0.8 % ID/g
Drug uptake (Muscle tissue [3]): 0.23 % ID/g
remaining at 1 h, 400 uCi [4]: 80%
Drug uptake (Lung [5]): 1.14 % ID/g
Drug uptake (Kidney [6]): 10.9 % ID/g
Drug uptake (Muscle tissue [7]): 0.71 % ID/g
Drug uptake (Lung [8]): 4.32 % ID/g
Drug uptake (Heart [9]): 0.41 % ID/g
Drug uptake (Muscle tissue [10]): 1.25 % ID/g
Drug uptake (Lung [11]): 0.73 % ID/g
remaining at 2 h, 400 uCi [12]: 75%
Drug uptake (Kidney [13]): 20.6 % ID/g
Drug uptake (Blood [14]): 2.37 % ID/g
Drug uptake (Blood [15]): 3.69 % ID/g
Drug uptake (Bone [16]): 3.7 % ID/g
Drug uptake (Liver [17]): 10.7 % ID/g
Drug uptake (Muscle tissue [18]): 1.64 % ID/g
Drug uptake (Blood [19]): 0.31 % ID/g
remaining at 5 min [20]: 40.3%
Drug uptake (Liver [21]): 0.74 % ID/g
Drug uptake (Blood [22]): 2.09 % ID/g
Drug uptake (Liver [23]): 0.42 % ID/g
Drug uptake (Bone [24]): 5.59 % ID/g
Drug uptake (Lung [25]): 0.18 % ID/g
Drug uptake (Heart [26]): 2.03 % ID/g
Drug uptake (Heart [27]): 0.6 % ID/g
Drug uptake (Brain [28]): 0.07 % ID/g
Drug uptake (Liver [29]): 2.59 % ID/g
Drug uptake (Heart [30]): 1.5 % ID/g
Drug uptake (Muscle tissue [31]): 0.27 % ID/g
Drug uptake (Bone [32]): 1.59 % ID/g
Drug uptake (Kidney [33]): 3.95 % ID/g
Drug uptake (Brain [34]): 1.6 % ID/g
